From ChEMBL document CHEMBL1811866, “Design, synthesis, and biological evaluation of abiotic, non-lactone modulators of LuxR-type quorum sensing” (Bioorg Med Chem, 2011)

Assays:
Format in all cases: functional
[1] = target: T1, Transcriptional activator protein TraR (Agrobacterium tumefaciens) (UniProt P33905); assay: Agonist activity at Agrobacterium tumefaciens WCF (pCF372) TraR assessed as activation of quorum sensing at 10 uM relative to OOHL
T1 sequence (whole entry): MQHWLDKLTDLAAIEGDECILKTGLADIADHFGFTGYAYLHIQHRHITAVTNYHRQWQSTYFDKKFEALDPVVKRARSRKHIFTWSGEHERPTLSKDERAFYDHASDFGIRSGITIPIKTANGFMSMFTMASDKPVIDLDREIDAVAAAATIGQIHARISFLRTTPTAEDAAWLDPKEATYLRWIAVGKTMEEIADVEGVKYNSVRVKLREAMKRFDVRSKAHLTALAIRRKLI

[2] = target: T1, Transcriptional activator protein TraR (Agrobacterium tumefaciens); assay: Antagonist activity at Agrobacterium tumefaciens WCF (pCF372) TraR assessed as inhibition of OOHL-induced quorum sensing activation at 10 uM relative to untreated control
[3] = target: T2, Transcriptional activator protein LuxR (Aliivibrio fischeri) (UniProt P12746); assay: Antagonist activity at Vibrio fischeri ESI 114 (delta-LuxI) LuxR assessed as inhibition of OHHL-induced quorum sensing activation at 10 uM relative to untreated control
T2 sequence (whole entry): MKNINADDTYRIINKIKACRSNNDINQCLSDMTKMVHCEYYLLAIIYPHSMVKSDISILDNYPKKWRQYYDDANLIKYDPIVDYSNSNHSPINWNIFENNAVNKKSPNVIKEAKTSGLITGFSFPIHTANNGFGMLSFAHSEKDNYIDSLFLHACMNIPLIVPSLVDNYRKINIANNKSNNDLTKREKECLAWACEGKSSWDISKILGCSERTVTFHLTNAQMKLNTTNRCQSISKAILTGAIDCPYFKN
Summary of the method: (§1)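 LuxR reporter in V. fischeri ESI 114 (Δ-LuxI), compounds screened at 10 μM in triplicate. For inhibition, cells challenged with 2 μM OHHL. Agonism normalized to native ligand at 100 μM. Negative controls with no ligand subtracted as background.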

[4] = tested on: Escherichia coli DH5[alpha]; assay: Agonist activity at Escherichia coli DH5alpha (pJN105L + pSC11) LasR assessed as activation of quorum sensing at 10 uM relative to N-(3-oxo)-dodecanoyl HL
[5] = target: T3, Transcriptional activator protein LasR (Pseudomonas aeruginosa (strain ATCC 15692 / PAO1 / 1C / PRS 101 / LMG12228)) (UniProt P25084); assay: Agonist activity at Pseudomonas aeruginosa PAO1 MW1 (pUM15) LasR assessed as activation of quorum sensing at 10 uM relative to N-(3-oxo)-dodecanoyl HL
T3 sequence (whole entry): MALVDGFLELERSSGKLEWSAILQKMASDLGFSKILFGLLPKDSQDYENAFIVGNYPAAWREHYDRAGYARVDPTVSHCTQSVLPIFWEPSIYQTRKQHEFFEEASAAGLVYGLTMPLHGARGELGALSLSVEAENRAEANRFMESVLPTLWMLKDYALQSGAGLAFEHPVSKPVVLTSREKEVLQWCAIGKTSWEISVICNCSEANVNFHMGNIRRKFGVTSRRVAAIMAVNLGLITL
Summary of the method: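 P. aeruginosa PAO1 MW1 grown overnight at 30 °C in LB/MOPS pH 7 with carbenicillin (300 µg/mL). Subcultured 1:10 at 37 °C to OD 0.25–0.30 and plated with compound only, no native ligand. Incubated with shaking at 37 °C for 8 h. OD and fluorescence then read.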

[6] = tested on: Escherichia coli DH5[alpha]; assay: Antagonist activity at Escherichia coli DH5alpha (pJN105L + pSC11) LasR assessed as inhibition of N-(3-oxo)-dodecanoyl HL-induced quorum sensing activation at 10 uM relative to untreated control
[7] = target: T2, Transcriptional activator protein LuxR (Aliivibrio fischeri); assay: Agonist activity at Vibrio fischeri ESI 114 (delta-LuxI) LuxR assessed as activation of quorum sensing at 10 uM relative to OHHL; summary of the method: as §1
[8] = target: T3, Transcriptional activator protein LasR (Pseudomonas aeruginosa (strain ATCC 15692 / PAO1 / 1C / PRS 101 / LMG12228)); assay: Antagonist activity at Pseudomonas aeruginosa PAO1 MW1 (pUM15) LasR assessed as inhibition of N-(3-oxo)-dodecanoyl HL-induced quorum sensing activation at 10 uM relative to untreated control
Summary of the method: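 P. aeruginosa PAO1 MW1 colony grown overnight at 30 °C in LB with MOPS at pH 7 plus carbenicillin (300 µg/mL). Diluted 1:10 and shaken at 37 °C to OD 0.25–0.30. OdDHL added to the subculture at 1 μM final, then plated with test compound. Plates shaken at 37 °C for 8 h, then optical density and fluorescence read.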

| Structure (SMILES) | Activity [1] [%] | inhibition [2] [%] | inhibition [3] [%] | Activity [4] [%] | Activity [5] [%] | inhibition [6] [%] | Activity [7] [%] | inhibition [8] [%] |
| --- | --- | --- | --- | --- | --- | --- | --- | --- |
| CCCCCCCCCC(=O)CC(=O)NCCc1ccccc1 | 0 | -4 | 7 | 0 | 0 | -4 | 1 | 5 |
| CCCCCCCCCC(=O)Nc1ccccc1 |  |  | 2 | 3 | 0 | 20 | 7 | 5 |
| O=C(Cc1ccc(Br)cc1)Nc1ccccc1 |  |  | 1 | 3 | 0 | 20 | 0 | 12 |
| CCCCCCCCCC(=O)CC(=O)NCc1cccc([N+](=O)[O-])c1 | 0 | -6 | 44 | 0 | 0 | 41 | 2 | 17 |
| CCCCCCCCCC(=O)CC(=O)NCc1ccc(OC)c(OC)c1 | 0 | -10 |  | 1 | 0 | 13 | 1 | 9 |
| CCCCCCCCCC(=O)CC(=O)N[C@@H](C)C(=O)OC | 0 | -4 | 24 | 2 | 0 | -4 | 4 | 23 |
| CCCCCCCCCC(=O)CC(=O)NCc1ccc(F)cc1 | 0 |  |  | 0 | 0 | 13 | 1 | 13 |
| CCCCCCCCCC(=O)CC(=O)NCCC(c1ccccc1)c1ccccc1 | -1 | -6 |  | 0 | 0 | 17 | 6 | 8 |
| CCCCCCCCCC(=O)CC(=O)NCc1cc(F)cc(F)c1 | -1 | -10 |  | 0 | 0 | 22 | 3 | 16 |
| CCOC(=O)CNC(=O)Cc1ccc(Br)cc1 |  |  | 14 | 0 | 0 | 33 | 0 |  |
| COc1ccc(CC(=O)NC2CCCC2)cc1 |  |  | 18 | 6 | 0 | 24 | 3 | -1 |
| O=C(Cc1ccc(-c2ccccc2)cc1)NC1CCCC1 |  |  | 17 | 0 | 1 | 4 | 5 |  |
| CCCCCCCCCC(=O)CC(=O)NCCC1=CCCCC1 | -1 |  | 35 | 0 | 4 | 10 | 3 | -7 |
| O=C(CCCc1c[nH]c2ccccc12)NC1CCCC1 |  |  | 25 | 0 | 2 | 20 | 4 | -10 |
| CCOC(=O)CNC(=O)Cc1ccccc1 |  |  | 15 | 0 | 0 | 38 | 0 | -10 |
| CCOC(=O)CNC(=O)Cc1ccc(SC(F)(F)F)cc1 |  |  | 43 | 0 | 0 | 33 | 0 |  |

| Structure (SMILES) | Activity [1] [%] | inhibition [2] [%] | inhibition [3] [%] | Activity [4] [%] | Activity [5] [%] | inhibition [6] [%] | Activity [7] [%] | inhibition [8] [%] |
| --- | --- | --- | --- | --- | --- | --- | --- | --- |
| CCOC(=O)CNC(=O)CCc1ccc(Cl)cc1 |  |  | 14 | 0 | 0 | 38 | 0 | -5 |
| O=C(Cc1ccccc1)NC1CCCC1 |  |  | 19 | 0 | 0 | 11 | 0 | 1 |
| CCOC(=O)CNC(=O)Cc1cccc([N+](=O)[O-])c1 |  |  | 19 | 93 | 0 | 41 | 0 |  |
| O=C(Cc1cccc([N+](=O)[O-])c1)Nc1ccccc1 |  |  | 0 | 0 | 1 | 12 | 0 | 0 |
| CCOC(=O)CNC(=O)CCc1cccc(I)c1 |  |  | 89 | 0 | 0 | 38 | 0 |  |
| CCCCCCCCCC(=O)CC(=O)NCc1c(F)cccc1F | -1 |  |  | 1 | 0 | 13 | 5 | 5 |
| CCCCCCCCCC(=O)CC(=O)NC1CCCC1 | -1 | -3 | 89 | 84 | 54 |  | 4 | -1 |
| O=C(Cc1cccc([N+](=O)[O-])c1)NC1CCCC1 |  |  | 62 | 0 | 0 | 29 | 33 | -5 |
| CCCCCCCCCC(=O)CC(=O)NCc1ccco1 | -1 | 1 | -4 | 0 | 0 | 0 | 4 | 26 |
| CCCCCCCCCC(=O)CC(=O)NCC(=O)OCC | 2 | -3 |  | 51 | 12 |  | 8 | 11 |
| CCCCCCCCCC(=O)CC(=O)Nc1ccccc1 | 1 |  | 12 | 3 | 1 | 54 | 2 | 29 |
| O=C(Cc1ccc(Br)cc1)NC1CCCC1 |  |  | 35 | 0 | 0 | 11 | 0 |  |
| CCCCCCCCCC(=O)CC(=O)Nc1cc(-c2ccc(Cl)cc2)nn1C | -2 |  | 2 | 0 | 0 | 0 | 3 | 0 |
| CCCCCCCCCC(=O)CC(=O)NCc1ccc(OC)cc1 | 0 | -8 | 15 | 73 | 1 |  | 2 | 38 |
| CCOC(=O)CNC(=O)CCc1ccc(OC)cc1 |  |  | 40 | 0 | 0 | 36 | 0 | -6 |
| CCCCCCCCCC(=O)CC(=O)NCc1ccccc1F | -1 |  |  | 0 | 0 | 38 | 2 | 13 |
